# Laboratory results taken from ChEMBL document CHEMBL1152519, “Synthesis, structural activity-relationships, and biological evaluation of novel amide-based allosteric binding site antagonists in NR1A/NR2B N-methyl-D-aspartate receptors” (Bioorg Med Chem, 2009).
# Tests used:
# [1] = target: Glutamate NMDA receptor; Grin1/Grin2b (Rattus norvegicus) (UniProt P35439+Q00960); assay: Antagonist activity at rat recombinant NR1/NR2B receptor expressed in Xenopus laevis oocytes assessed as inhibition of glutamate/glycine-induced current at 3 uM by two electrode voltage clamp method relative to control; assay type: functional, cell-based; conditions: Oocyte
# In short: (§1)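 Xenopus oocytes injected with NR1-1a (3–5 ng) plus NR2A, 2B, 2C or 2D cRNA (7–10 ng), kept at 15 °C. Voltage clamp at −40 mV. Responses to 50 μM glutamate + 30 μM glycine with 3 μM compound, as % of response without compound. NR2A oocytes pre-loaded with 50 μM BAPTA-AM. Mean ± SEM, 4–10 oocytes; paired t-test.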
# [2] = target: Adrenergic receptor alpha-1 (Rattus norvegicus) (UniProt P15823+P23944+P43140); assay: Displacement of [3H]prazosin from alpha1 adrenergic receptor in Wistar rat brain membrane at 3 uM; assay type: cell membranes
# In short: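 Wistar rat brain membranes. Percent displacement of 0.25 nM [3H]prazosin by 3 μM compound, run in duplicate.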
# [3] = target: Glutamate receptor 1 (Rattus norvegicus) (UniProt P19490); assay: Antagonist activity at rat recombinant GluR1 expressed in Xenopus laevis oocytes assessed as inhibition of glutamate-induced current at 3 uM by two electrode voltage clamp method relative to control; assay type: functional, cell-based; conditions: Oocyte
# In short: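 GluR1 homomers expressed from 5–10 ng cRNA in Xenopus oocytes. Clamped at −40 mV. Currents evoked by 100 μM glutamate with 3 μM compound, expressed as % of control without compound. Mean ± SEM, 4–10 oocytes; paired t-test.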
# [4] = target: Ionotropic glutamate receptor NMDA 1/2D (Rattus norvegicus) (UniProt P35439+Q62645); assay: Antagonist activity at rat recombinant NR1/NR2D receptor expressed in Xenopus laevis oocytes assessed as inhibition of glutamate/glycine-induced current at 3 uM by two electrode voltage clamp method relative to control; assay type: functional, cell-based; conditions: Oocyte; in short: as §1
# [5] = target: Glutamate receptor ionotropic, kainate 2 (Rattus norvegicus) (UniProt P42260); assay: Antagonist activity at rat recombinant GluR6 expressed in Xenopus laevis oocytes assessed as inhibition of concanavalin A/glutamate-induced current at 3 uM by two electrode voltage clamp method relative to control; assay type: functional, cell-based; conditions: Oocyte
# In short: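 Oocytes expressing homomeric GluR6 (5–10 ng cRNA) pretreated 5 min with 10 μM concanavalin-A. Currents evoked by 100 μM glutamate at −40 mV, with or without 3 μM compound, and given as percent of control. Mean ± SEM of 4–10 oocytes; paired t-test.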
# [6] = target: Glutamate NMDA receptor; Grin1/Grin2a (Rattus norvegicus) (UniProt P35439+Q00959); assay: Antagonist activity at rat recombinant NR1/NR2A receptor expressed in Xenopus laevis oocytes assessed as inhibition of glutamate/glycine-induced current at 3 uM by two electrode voltage clamp method relative to control; assay type: functional, cell-based; conditions: Oocyte; in short: as §1
# [7] = target: Glutamate NMDA receptor; Grin1/Grin2c (Rattus norvegicus) (UniProt P35439+Q00961); assay: Antagonist activity at rat recombinant NR1/NR2C receptor expressed in Xenopus laevis oocytes assessed as inhibition of glutamate/glycine-induced current at 3 uM by two electrode voltage clamp method relative to control; assay type: functional, cell-based; conditions: Oocyte; in short: as §1
# [8] = target: Glutamate NMDA receptor; GRIN1/GRIN2B (Homo sapiens, UniProt Q05586+Q13224); assay: Antagonist activity at human recombinant NR1/NR2B receptor expressed in frog oocytes assessed as inhibition of glutamate/glycine-induced current by two electrode voltage clamp method; assay type: functional, cell-based, Oocyte
# In short: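 Human NR1/NR2B cRNA injected into Xenopus oocytes. Two-electrode voltage clamp at −40 mV, 23 °C, 2–7 d after injection. Glutamate/glycine (50–100 μM/30 μM) applied, then with 5–8 compound concentrations. Bath contains 10 μM EDTA; leak-corrected.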
# hERG (KCNH2) [9] = target: T1, hERG (KCNH2) (Homo sapiens, UniProt Q12809); assay: Displacement of [3H]astemizole from human recombinant ERG expressed in HEK293 cells at 10 uM; assay type: cell-based; conditions: HEK293 cells expressing human recombinant ERG, probe [3H]astemizole, read-out: Activity
# MDCK [10] = assay: Apparent permeability from basolateral to apical side of MDR1-expressing MDCK cells at 5 uM after 2 hrs by LC-MS/MS analysis; assay type: ADME, cell-based, Canis lupus familiaris; conditions: dog
# In short: (§2)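 MDR1-MDCK monolayers grown 7–11 days on Transwells. Compound at 5 μM in HBSS pH 7.4 (final DMSO ≤1%) added apically (A–B) or basally (B–A). Incubated 2 h at 37 °C; both compartments quantified by LC–MS/MS against a >4-point calibration. Papp given in ×10−6 cm/s; efflux ratio = B–A/A–B. Duplicates.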
# MDCK [11] = assay: Apparent permeability from apical to basolateral side of MDR1-expressing MDCK cells at 5 uM after 2 hrs by LC-MS/MS analysis; assay type: ADME, cell-based, Canis lupus familiaris; conditions: dog; in short: as §2
# [12] = target: Glutamate receptor ionotropic, NMDA 2B (Rattus norvegicus, UniProt Q00960); assay: Displacement of [3H]ifenprodil form NR2B receptor in Wistar rat cerebral cortex membrane; assay type: tissue-based
# [13] = Selectivity ratio of IC50 for mouse NR1/NR2B receptor D101A mutant to IC50 for wild type rat NR1/NR2B receptor
# MDCK [14] = assay: Efflux ratio of permeability from basolateral to apical over apical to basolateral side in MDR1-expressing MDCK cells at 5 uM after 2 hrs by LC-MS/MS analysis; assay type: ADME, cell-based, Canis lupus familiaris; conditions: dog
# [15] = target: Voltage-gated inwardly rectifying potassium channel KCNH2 (Homo sapiens, UniProt Q12809); assay: Displacement of [3H]astemizole from human recombinant ERG expressed in HEK293 cells; assay type: cell-based
# hERG (KCNH2) [16] = target: T1, hERG (KCNH2); assay: Displacement of [3H]astemizole from human recombinant ERG expressed in HEK293 cells at 3 uM; assay type: cell-based; conditions: HEK293 cells expressing human recombinant ERG, probe [3H]astemizole, read-out: Activity
# In short: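 Membranes from HEK293 cells expressing human hERG. Ligand 1.5 nM [3H]-astemizole; displacement at a single test-compound concentration, run in duplicate.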
# Sequence of Glutamate receptor ionotropic, kainate 2 (Rattus norvegicus) (P42260 whole entry): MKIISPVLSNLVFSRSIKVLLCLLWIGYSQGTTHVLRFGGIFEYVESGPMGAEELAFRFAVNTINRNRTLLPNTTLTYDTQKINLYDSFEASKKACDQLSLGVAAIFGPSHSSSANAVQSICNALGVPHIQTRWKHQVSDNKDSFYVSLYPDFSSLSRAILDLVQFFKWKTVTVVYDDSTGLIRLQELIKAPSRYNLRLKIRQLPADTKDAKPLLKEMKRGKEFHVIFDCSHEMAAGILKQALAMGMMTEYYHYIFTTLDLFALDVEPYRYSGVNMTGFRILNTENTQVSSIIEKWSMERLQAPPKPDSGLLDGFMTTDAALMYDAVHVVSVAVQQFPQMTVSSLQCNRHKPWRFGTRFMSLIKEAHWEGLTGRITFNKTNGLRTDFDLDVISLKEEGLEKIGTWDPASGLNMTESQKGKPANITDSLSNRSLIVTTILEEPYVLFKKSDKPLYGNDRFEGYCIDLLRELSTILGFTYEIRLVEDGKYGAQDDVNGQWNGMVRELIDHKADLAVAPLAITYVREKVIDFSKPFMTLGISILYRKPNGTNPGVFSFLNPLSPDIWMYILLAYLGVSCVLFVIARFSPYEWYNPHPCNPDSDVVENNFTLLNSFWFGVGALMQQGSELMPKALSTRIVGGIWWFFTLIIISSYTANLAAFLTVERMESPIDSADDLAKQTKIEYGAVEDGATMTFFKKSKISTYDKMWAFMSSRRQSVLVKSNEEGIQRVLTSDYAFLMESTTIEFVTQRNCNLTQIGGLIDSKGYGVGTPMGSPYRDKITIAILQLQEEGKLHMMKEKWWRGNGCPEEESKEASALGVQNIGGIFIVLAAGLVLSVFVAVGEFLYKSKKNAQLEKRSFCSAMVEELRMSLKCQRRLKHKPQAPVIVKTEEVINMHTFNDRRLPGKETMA
# Sequence of Voltage-gated inwardly rectifying potassium channel KCNH2 (Q12809 whole entry): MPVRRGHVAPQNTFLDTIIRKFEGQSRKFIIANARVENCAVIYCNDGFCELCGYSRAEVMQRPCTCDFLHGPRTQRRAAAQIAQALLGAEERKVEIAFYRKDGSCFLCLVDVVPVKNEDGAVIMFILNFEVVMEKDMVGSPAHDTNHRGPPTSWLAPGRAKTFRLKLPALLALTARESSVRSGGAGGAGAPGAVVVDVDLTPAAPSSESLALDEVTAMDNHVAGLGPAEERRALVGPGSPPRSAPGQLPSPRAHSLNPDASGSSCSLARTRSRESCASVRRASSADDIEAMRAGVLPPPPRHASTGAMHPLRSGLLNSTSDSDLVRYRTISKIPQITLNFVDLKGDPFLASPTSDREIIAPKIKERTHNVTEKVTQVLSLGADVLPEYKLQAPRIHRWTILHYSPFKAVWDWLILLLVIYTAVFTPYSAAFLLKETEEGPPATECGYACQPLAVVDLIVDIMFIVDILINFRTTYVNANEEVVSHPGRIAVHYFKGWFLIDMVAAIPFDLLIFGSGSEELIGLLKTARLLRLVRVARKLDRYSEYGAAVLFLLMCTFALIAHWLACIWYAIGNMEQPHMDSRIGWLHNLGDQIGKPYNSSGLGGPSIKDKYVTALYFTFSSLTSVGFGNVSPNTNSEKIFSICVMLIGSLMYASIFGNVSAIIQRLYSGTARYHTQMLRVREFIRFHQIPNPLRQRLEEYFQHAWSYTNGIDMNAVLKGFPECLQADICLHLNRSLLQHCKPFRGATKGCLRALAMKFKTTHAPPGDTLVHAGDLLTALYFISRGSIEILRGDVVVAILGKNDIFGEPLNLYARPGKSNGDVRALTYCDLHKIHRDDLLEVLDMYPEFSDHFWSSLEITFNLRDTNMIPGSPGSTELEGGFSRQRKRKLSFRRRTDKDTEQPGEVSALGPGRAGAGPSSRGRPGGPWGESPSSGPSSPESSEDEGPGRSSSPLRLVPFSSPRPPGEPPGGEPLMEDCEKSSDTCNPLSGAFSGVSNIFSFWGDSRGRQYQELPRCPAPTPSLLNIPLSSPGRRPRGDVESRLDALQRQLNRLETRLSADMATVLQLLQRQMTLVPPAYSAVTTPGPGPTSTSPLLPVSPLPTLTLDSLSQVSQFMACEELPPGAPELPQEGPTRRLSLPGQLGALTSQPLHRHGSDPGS
# T1 sequence (Q12809 whole entry): as above
# Sequence of Glutamate NMDA receptor; GRIN1/GRIN2B (Q13224 whole entry, other chains not shown): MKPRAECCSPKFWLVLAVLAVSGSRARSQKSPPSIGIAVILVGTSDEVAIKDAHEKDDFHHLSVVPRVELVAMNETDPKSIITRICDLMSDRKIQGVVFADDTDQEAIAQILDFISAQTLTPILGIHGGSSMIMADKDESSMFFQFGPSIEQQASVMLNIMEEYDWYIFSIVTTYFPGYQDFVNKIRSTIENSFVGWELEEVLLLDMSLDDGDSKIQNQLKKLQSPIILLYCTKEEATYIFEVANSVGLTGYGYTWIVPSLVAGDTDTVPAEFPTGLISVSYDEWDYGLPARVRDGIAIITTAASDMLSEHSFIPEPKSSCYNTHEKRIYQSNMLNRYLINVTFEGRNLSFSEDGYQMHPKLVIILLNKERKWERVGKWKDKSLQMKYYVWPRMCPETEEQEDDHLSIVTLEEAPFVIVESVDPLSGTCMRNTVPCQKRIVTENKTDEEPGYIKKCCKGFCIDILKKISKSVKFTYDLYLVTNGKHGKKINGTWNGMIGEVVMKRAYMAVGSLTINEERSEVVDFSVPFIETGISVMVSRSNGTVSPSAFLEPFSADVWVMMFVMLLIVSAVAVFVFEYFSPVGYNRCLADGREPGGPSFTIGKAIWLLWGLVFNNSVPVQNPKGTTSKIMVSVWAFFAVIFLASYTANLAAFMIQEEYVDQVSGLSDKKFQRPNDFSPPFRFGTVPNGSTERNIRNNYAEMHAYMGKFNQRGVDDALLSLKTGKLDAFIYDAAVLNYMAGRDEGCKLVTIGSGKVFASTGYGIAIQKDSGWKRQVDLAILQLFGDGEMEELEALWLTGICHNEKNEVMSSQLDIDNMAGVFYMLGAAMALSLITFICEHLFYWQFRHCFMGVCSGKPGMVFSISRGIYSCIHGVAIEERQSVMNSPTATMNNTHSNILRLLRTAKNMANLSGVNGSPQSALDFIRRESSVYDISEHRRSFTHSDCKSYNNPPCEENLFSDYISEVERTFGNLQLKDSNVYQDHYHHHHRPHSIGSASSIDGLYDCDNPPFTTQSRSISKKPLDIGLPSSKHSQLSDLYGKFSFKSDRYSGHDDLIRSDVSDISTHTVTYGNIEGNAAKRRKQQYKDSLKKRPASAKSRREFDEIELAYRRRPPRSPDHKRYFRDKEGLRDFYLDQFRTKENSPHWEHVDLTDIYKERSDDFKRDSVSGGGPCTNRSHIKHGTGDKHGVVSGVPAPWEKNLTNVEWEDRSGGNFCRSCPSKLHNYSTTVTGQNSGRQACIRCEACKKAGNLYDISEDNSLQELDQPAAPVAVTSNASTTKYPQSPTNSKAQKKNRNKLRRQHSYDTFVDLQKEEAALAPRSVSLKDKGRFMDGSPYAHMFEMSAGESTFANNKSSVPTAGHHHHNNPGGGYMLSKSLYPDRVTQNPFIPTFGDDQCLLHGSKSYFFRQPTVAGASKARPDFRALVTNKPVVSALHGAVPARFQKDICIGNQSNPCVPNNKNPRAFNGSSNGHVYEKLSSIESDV
Compound,% response [1] [%],Activity [2] [%],% response [3] [%],% response [4] [%],% response [5] [%],% response [6] [%],% response [7] [%],IC50 [8] [nM],inhibition at 10 µM (hERG (KCNH2) [9]) [%],Papp (MDCK [10]) [×10⁻⁶ cm/s],Papp (MDCK [11]) [×10⁻⁶ cm/s],Ki [12] [nM],Ratio IC50 [13],Ratio (MDCK [14]),Ki [15] [nM],inhibition at 3 µM (hERG (KCNH2) [16]) [%]
CS(=O)(=O)Nc1ccc(OCC(=O)NCCSc2ccc(Cl)c(Cl)c2)cc1,21,5,101,96,94,96,95,362,75,,,,,,,
CS(=O)(=O)Nc1ccc(CCC(=O)NNC(=O)c2ccc(Cl)c(Cl)c2)cc1,21,,100,96,97,102,97,521,,,,,,,,
CS(=O)(=O)Nc1ccc(OCC(=O)N2CCN(c3ccc(Cl)c(Cl)c3)CC2)cc1,18,90,101,106,101,89,94,166,93,42.4,4.76,817,,,,
CS(=O)(=O)Nc1ccc(OCC(=O)NCCOc2ccc(Cl)c(Cl)c2)cc1,21,11,100,92,100,97,96,380,42,,,,,,,
CS(=O)(=O)Nc1ccc(CCC(=O)NCCCNc2ccc(Cl)c(Cl)c2)cc1,12,19,100,96,98,96,90,750,83,,,,,,,
CS(=O)(=O)Nc1ccc(CCC(=O)NNC(=S)Nc2ccc(Cl)c(Cl)c2)cc1,12,,100,92,96,104,94,270,13,,,,,,,
CS(=O)(=O)Nc1ccc(CCC(=O)NCCNc2ccc(Cl)c(Cl)c2)cc1,14,1,,84,98,99,,65,,,,,,,,
CS(=O)(=O)Nc1ccc(CCCN2CCN(c3ccc(Cl)c(Cl)c3)C2=O)cc1,17,,100,91,99,96,97,637,81,,,,,,,
CS(=O)(=O)Nc1ccc(CCC(=O)NNC(=O)Nc2ccc(Cl)c(Cl)c2)cc1,6,5,100,91,99,101,96,28,3,,,,51,,,
CS(=O)(=O)Nc1ccc(OCC(=O)NCCCNc2ccc(Cl)c(Cl)c2)cc1,12,,103,100,90,106,97,193,,,,,,,,
CS(=O)(=O)Nc1ccc(OCCN2CCN(c3ccc(Cl)c(Cl)c3)C2=O)cc1,20,23,98,98,103,105,98,730,71,40.2,12.9,300,,3.1,,
CS(=O)(=O)Nc1ccc(OCC(=O)NCCCc2ccc(Cl)c(Cl)c2)cc1,15,,100,79,102,99,96,64,< 1,,,,,,,
CS(=O)(=O)Nc1ccc(CCC(=O)NNCCc2ccc(Cl)c(Cl)c2)cc1,44,,100,95,98,106,97,4810,,,,,,,,
CS(=O)(=O)Nc1ccc(CCC(=O)N2CCN(c3ccc(Cl)c(Cl)c3)CC2)cc1,48,,104,97,101,103,100,3600,,,,,,,,
CS(=O)(=O)Nc1ccc(CCCNCCNc2ccc(Cl)c(Cl)c2)cc1,21,52,102,91,99,89,104,19,> 98,,,,,,14,
CS(=O)(=O)Nc1ccc(OCCNCC(=O)Nc2ccc(Cl)c(Cl)c2)cc1,21,21,97,95,98,108,94,1110,67,,,,,,,
CS(=O)(=O)Nc1ccc(CCCC(=O)NCCc2ccc(Cl)c(Cl)c2)cc1,62,,102,89,100,99,102,1860,,,,,,,,
CS(=O)(=O)Nc1ccc(CCC(=O)NN2C(=O)c3cc(Cl)c(Cl)cc3C2=O)cc1,90,,98,93,100,101,102,41800,,,,,,,,
CS(=O)(=O)Nc1ccc(OCC(=O)NC/C=C/c2ccc(Cl)c(Cl)c2)cc1,14,22,101,97,94,100,95,72,74,,,,,,,
CS(=O)(=O)Nc1ccc(OCCNCCNc2ccc(Cl)c(Cl)c2)cc1,17,49,101,100,98,91,100,39,97,,,,,,300,
CS(=O)(=O)Nc1ccc(CCC(=O)NC/C=C/c2ccc(Cl)c(Cl)c2)cc1,18,16,104,88,100,99,95,50,,,,,,,3000,47
